From the array DNA melting data of Ke et al. (doi:10.1101/2024.01.08.574731)

How the values were obtained:
[1] = folding enthalpy; higher = less favourable; fluorescence melt of hairpins on a sequencing array, two-state fit; conditions: sodium 0.088 M
Procedure, shortened: (§1)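 Library hairpins on a sequenced MiSeq flow cell carried annealed Cy3 and quencher oligos, and their Cy3 fluorescence was imaged in 50 mM Na-HEPES pH 8.0 with 25 mM NaCl, in 2.5 °C steps up to 60 °C. Signals were normalised to Cy3 before quenching and to control constructs. Melting temperature and folding enthalpy were obtained from bootstrapped two-state fits, combined by inverse-variance weighting across four replicates, and the fitted temperatures were then raised by 9.35 °C to match UV melts.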

[2] = melting temperature; fluorescence melt of hairpins on a sequencing array, two-state fit, raised by 9.35 °C to match UV melts; conditions: sodium 0.088 M
Procedure, shortened: as §1

Row | Sequence | folding enthalpy [1] | Tm [2]
1 | GCGTAGGTACGC ((((....)))) | -20.3 kcal/mol | 52.8 °C
2 | GGAATTGGAAACGATTCC (((((.(....).))))) | -34.4 kcal/mol | 45.6 °C
3 | GACCTGGGAAACCAGACC (..((((....))))..) | -10.3 kcal/mol | 24.6 °C
4 | GACTCGCGAAAGCGTGTC (((.(((....))).))) | -27.1 kcal/mol | 63.3 °C
5 | GACACGGGAAACCGCGTC (((.(((....))).))) | -47.8 kcal/mol | 50.9 °C
6 | GACTACGAAAGTATGTC ((((((....))).))) | -26.2 kcal/mol | 44.7 °C
7 | GATCGACCATCGATC ((((((...)))))) | -32.2 kcal/mol | 49.6 °C
8 | GATCACTACGGTGATC ((((((....)))))) | -37.9 kcal/mol | 58.7 °C
9 | GATATAGGAAACTATGTC ((.((((....)))).)) | -21.8 kcal/mol | 33.5 °C
10 | GATCTGCTTCCAGATC ((((((....)))))) | -33.4 kcal/mol | 48.5 °C
11 | GGAGGTGGAAACGCCTCC (((((.(....).))))) | -50 kcal/mol | 57.2 °C
12 | GCCTTTGGAAACAAAGGC (((((((....))))))) | -38.4 kcal/mol | 66.7 °C
13 | GGCCTACGAAAGTAGCC (((.(((....)))))) | -22.4 kcal/mol | 53.6 °C
14 | GGCCCCGAAAGGGGTGCC ((((((....)))..))) | -12.1 kcal/mol | 59.1 °C
15 | GGCGATGCGAAAGCAGCC (((..(((....)))))) | -19.5 kcal/mol | 58.5 °C
16 | GCGGGCGAAAGCCGCCGC ((((((....)))..))) | -11.3 kcal/mol | 61.7 °C
17 | GATCACTTACGTGATC ((((((....)))))) | -38.1 kcal/mol | 57.4 °C
18 | GATCTGAAACAGATC ((((((...)))))) | -31.6 kcal/mol | 46.3 °C
19 | GCACTCGGAAACGAATGC (((.(((....))).))) | -33.5 kcal/mol | 45.1 °C
20 | GATCAGAAGCTGATC ((((((...)))))) | -33 kcal/mol | 48 °C
21 | GATCGTCGTCACGATC ((((((....)))))) | -40.6 kcal/mol | 53.5 °C
22 | GTCCACGGAAACACGGAC ((((..(....)..)))) | -18.4 kcal/mol | 37.2 °C
23 | GTTGGAGGAAACTCCGAC ((.((((....)))).)) | -40.7 kcal/mol | 52.8 °C
24 | GCCGGCGAAAGCCGCGGC ((((((....)))..))) | -11.9 kcal/mol | 65.3 °C

Row | Sequence | folding enthalpy [1] | Tm [2]
25 | GATCCCAAGAGGGATC ((((((....)))))) | -33.9 kcal/mol | 60.8 °C
26 | GCTGCCGAAAGGCTTAGC ((((((....)))..))) | -16.1 kcal/mol | 45.2 °C
27 | GCATGCGAAAGCAGGTGC ((((((....)))..))) | -23.2 kcal/mol | 51.1 °C
28 | GGCCAAGGAAACTTGACC ((.((((....)))).)) | -30.3 kcal/mol | 43.1 °C
29 | GGCATGCGAAAGCACGCC (((.(((....))).))) | -27.3 kcal/mol | 63.4 °C
30 | GGTATTCGAAAGAACACC (((.(((....))).))) | -29.4 kcal/mol | 39.3 °C
31 | GACCACCGAAAGGTGTC (((.(((....)))))) | -12.7 kcal/mol | 47.5 °C
32 | GGCTGCGGAAACGCAACC ((.((((....)))).)) | -22.3 kcal/mol | 54.7 °C
33 | GATCATAGCTATGATC ((((((....)))))) | -47.4 kcal/mol | 50.7 °C
34 | GCTGCGGGAAACCGCAAC (.(((((....))))).) | -11.4 kcal/mol | 45.9 °C
35 | GTCTCACCGAAAGGTGAC (((..(((....)))))) | -7.93 kcal/mol | 36.1 °C
36 | GCTCAGACGAAAGTCAGC (((..(((....)))))) | -15.5 kcal/mol | 41 °C
37 | GTCGCCGAAAGGCATGAC ((((((....)))..))) | -13.2 kcal/mol | 40.7 °C
38 | GGCTGTGGAAACATAGCC ((((.((....)).)))) | -43.4 kcal/mol | 53.5 °C
39 | GCGGCAGGAAACCACCGC ((((..(....)..)))) | -25.9 kcal/mol | 45.2 °C
40 | GCGATATTCGC ((((...)))) | -17.2 kcal/mol | 51.9 °C
41 | GATCAGACGCCTGATC ((((((....)))))) | -40.1 kcal/mol | 50 °C
42 | GCGCTGCGAAAGCAAGGC ((..(((....)))..)) | -16 kcal/mol | 46.7 °C
43 | GATCCGAGATCGGATC ((((((....)))))) | -42.3 kcal/mol | 56.4 °C
44 | GATAGCGAAAGCTCATC ((((((....))).))) | -13.3 kcal/mol | 36.5 °C
45 | GTGAGAGAAATCTCAC ((((((....)))))) | -32.4 kcal/mol | 51.7 °C
46 | GTTCCGCGAAAGCGAAC (((.(((....)))))) | -14.7 kcal/mol | 50.8 °C
47 | GGCTCTGGAAACAGAGTC (.(((((....))))).) | -35.7 kcal/mol | 52.8 °C
48 | GAGCCCGAAAGGGGCCTC ((((((....)))..))) | -13.5 kcal/mol | 49.9 °C

Row | Sequence | folding enthalpy [1] | Tm [2]
49 | GAGGGCGAAAGCCCACTC ((((((....)))..))) | -10.6 kcal/mol | 55.6 °C
50 | GCACTGCGAAAGCTTTGC (((..((....))..))) | -24.5 kcal/mol | 42.9 °C
51 | CGGACGGAAACGTACCG ((((((....))).))) | -24.2 kcal/mol | 47.5 °C
52 | GGTTGCGAAAGCAGAACC ((((((....)))..))) | -19.8 kcal/mol | 47.5 °C
53 | GGTAGCGAAAGCTCAACC ((((((....)))..))) | -13.7 kcal/mol | 34.9 °C
54 | GTTTAACGAAAGTTAAC (((.(((....)))))) | -14.6 kcal/mol | 37.1 °C
55 | GTGAAGGGAAACTTTCAC (((((.(....).))))) | -24.8 kcal/mol | 40.2 °C
56 | GATCGGAGTCCGATC ((((((...)))))) | -38.6 kcal/mol | 54 °C
57 | GATCCGTGACCGGATC ((((((....)))))) | -44.1 kcal/mol | 56 °C
58 | GGCCAAGAAATTGGCC ((((((....)))))) | -40.1 kcal/mol | 64.4 °C
59 | GAAGAACGAAAGTTGTTC (((.(((....))).))) | -32.7 kcal/mol | 41.4 °C
60 | TCGCAGAAATGCGA (((((....))))) | -17.1 kcal/mol | 54.4 °C
61 | GGCGTAGGAAACTACACC ((.((((....)))).)) | -29.1 kcal/mol | 44.4 °C
62 | GGTTAGACGAAAGTCACC (((..(((....)))))) | -6.17 kcal/mol | 27 °C
63 | GCAAGCGAAAGCTCTGC ((((((....))).))) | -20 kcal/mol | 45.9 °C
64 | GACCGCGAAAGCGCAGTC ((((((....)))..))) | -16.3 kcal/mol | 38 °C
65 | GATCCCGTGCGGGATC ((((((....)))))) | -35.8 kcal/mol | 66.3 °C
66 | GCGGACCGCCGC ((((....)))) | -19.1 kcal/mol | 55.8 °C
67 | GATCTGCTCGCAGATC ((((((....)))))) | -47.5 kcal/mol | 62.6 °C
68 | GATCTGTGACAGATC ((((((...)))))) | -31.5 kcal/mol | 48.8 °C
69 | GCGCAGCGAAAGCTAAGC ((..(((....)))..)) | -17.7 kcal/mol | 58.4 °C
70 | GCGGCTCCCCGC ((((....)))) | -22.1 kcal/mol | 54.8 °C
71 | CGTTGCGGAAACGCCACG (((.(((....))).))) | -29.8 kcal/mol | 49.5 °C
72 | GGGTCAGGAAACTAACCC ((((.((....)).)))) | -25.4 kcal/mol | 38.2 °C

Row | Sequence | folding enthalpy [1] | Tm [2]
73 | GATCCCCACCGGGATC ((((((....)))))) | -34.7 kcal/mol | 57.3 °C
74 | GCCGCAGGAAACCGCGGC (((((.(....).))))) | -32.1 kcal/mol | 67.8 °C
75 | GTCTGCGAAAGCAGTGAC ((((((....)))..))) | -9.57 kcal/mol | 40.5 °C
76 | GCTGCCGAAAGGCTAGC ((((((....))).))) | -16.7 kcal/mol | 59.6 °C
77 | GGTAGCGAAAGCTGACC ((((((....))).))) | -17.2 kcal/mol | 49.7 °C
78 | GTGTCAGGAAACCAACAC ((((..(....)..)))) | -13.5 kcal/mol | 28 °C
79 | GTGGGTTCGAAAGAACAC (((..(((....)))))) | -27 kcal/mol | 57.4 °C
80 | GCGGTGGGAAACCACTGC ((.((((....)))).)) | -38.9 kcal/mol | 60.4 °C
81 | GATCCATCAGTGGATC ((((((....)))))) | -34.9 kcal/mol | 51.6 °C
82 | GTAATGGGAAACCATTAC (((((((....))))))) | -45.5 kcal/mol | 53.4 °C
83 | GCCTGGTCGAAAGACGGC (((..(((....)))))) | -25.3 kcal/mol | 52.2 °C
84 | GGAAACGGAAACGCTTCC ((((.((....)).)))) | -34.1 kcal/mol | 43.4 °C
85 | GAACGCCGAAAGGCTTTC (((.(((....))).))) | -17.9 kcal/mol | 44.2 °C
86 | GTTCACGAAAGTGAGAAC ((((((....)))..))) | -11.2 kcal/mol | 37.5 °C
87 | GGGTATGGAAACGTACCC (((((.(....).))))) | -42.7 kcal/mol | 50.1 °C
88 | GATCGGAAGGCCGATC ((((((....)))))) | -35.7 kcal/mol | 53.9 °C
89 | GCGTAGGCGAAAGCCCGC (((..(((....)))))) | -19.7 kcal/mol | 61.9 °C
90 | GTTTGTCGAAAGACCAAC (((.(((....))).))) | -26.1 kcal/mol | 37.9 °C
91 | GCGCAAGGAAACCTGCGC (((((.(....).))))) | -41.7 kcal/mol | 62.4 °C
92 | GCCGTAGGAAACTACGAC (.(((((....))))).) | -18.5 kcal/mol | 40.8 °C
93 | CGGGTCGGAAACGACCG (((.(((....)))))) | -11.4 kcal/mol | 61.7 °C
